# APJ antagonist – APJ receptor antagonism | CHO-K1 APJ beta-arrestin complementation, luminescence | inhibition, % at 20 µM | 0.32% of 330,000 active | AID 2521;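 active = inhibition above about 40% at 20 µM, limit read from the data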;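 also: cells challenged with 10 nM apelin-13 agonist together with compound; plate controls were apelin-13 plus DMSO wells for no effect and DMSO wells lacking apelin-13 for full effect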
# APJ ag – activates the human apelin receptor APJ. P35414. CHO-K1 APJ PathHunter beta-arrestin, luminescence; 0% DMSO wells, 100% apelin. activation, % at 20 µM. 0.11% of 330,000 active;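 active = activation more than six SD over the plate average, tested at 20 µM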;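 also: 0% = DMSO alone and 100% = apelin-13 at 10 nM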
#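 Test system – PathHunter CHO-K1 APJ (AGTRL-1) beta-arrestin reporter cells · Input – 1000 cells/well · Compound – single test compound dose, 20 µM final, 1% DMSO · Times – compound stimulation 90 min at 25 °C, detection 60 min · Technique – beta-gal luminescence · Read-out basis – APJ–arrestin association signal · Control set – negative DMSO alone, positive Apelin-13 at 10 nM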
# EBI2 antag – blocks human EBI2 receptor beta-arrestin signaling; EBI2 beta-arrestin recruitment, luminescence, 7a,25-OHC stimulated; inhibition, % at 5 µM; 0.81% of 360,000 active; AID 651636; in the data active = inhibition above about 38%;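 also: enzyme fragment complementation signal reports receptor beta-arrestin coupling in cells; 0% = agonist plus DMSO wells and 100% = wells without agonist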
# CXCR6 block – inhibitors of human CXCR6 receptor; O00574; CHO-K1 PathHunter CXCR6 beta-arrestin, luminescence; inhibition, % at 20 µM; 0.36% of 360,000 active; AID 602244; in the data active = inhibition above about 34%, passing the limit was not always enough;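 also: antagonist mode with CXCL16 agonist at 10 nM final; 0% = 10 nM CXCL16 with DMSO and 100% = unstimulated wells without agonist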
# CCR6 antagonist – blocks CCL20-driven beta-arrestin recruitment at human CCR6. CHO-K1 CCR6 PathHunter beta-arrestin, luminescence, CCL20-stimulated. P51684. 0.49% of 340,000 active. inhibition, % at 20 µM;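 active = compounds whose inhibition of the agonist-driven luminescence signal at 20 µM reaches about 50%, limit read from the data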;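 also: cells stimulated with CCL20 at 14 nM final; plate controls were DMSO with CCL20 for no effect and DMSO without agonist for full effect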
# Target sequence (P51684 whole entry, looked up): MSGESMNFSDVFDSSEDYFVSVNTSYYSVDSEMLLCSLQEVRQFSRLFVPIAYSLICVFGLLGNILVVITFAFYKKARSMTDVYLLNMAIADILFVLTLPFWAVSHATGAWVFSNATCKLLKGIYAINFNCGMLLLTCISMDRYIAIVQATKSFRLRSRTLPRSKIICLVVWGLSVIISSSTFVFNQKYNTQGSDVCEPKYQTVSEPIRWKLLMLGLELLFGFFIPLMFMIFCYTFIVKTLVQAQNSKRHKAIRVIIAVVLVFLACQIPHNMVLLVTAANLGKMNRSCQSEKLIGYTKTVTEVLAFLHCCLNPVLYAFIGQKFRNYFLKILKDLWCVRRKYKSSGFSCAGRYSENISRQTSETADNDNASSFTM
# APJ antag confirm – confirmation of human APJ apelin receptor antagonists; APJ beta-arrestin recruitment, luminescence, antagonist mode; 66% of 950 active; shares compounds with APJ antagonist; AID 2766; inhibition, % at 20 µM; in the data active = inhibition above about 50%
# CXCR6 confirm – CXCR6 antagonism confirmation, single concentration; shares compounds with CXCR6 block; CHO-K1 CXCR6 PathHunter beta-arrestin, luminescence; inhibition, % at 20 µM; 65% of 700 active;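 active = mean inhibition over four retests above 40%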;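 also: receptor stimulated with 10 nM CXCL16 agonist; beta-galactosidase fragment complementation upon beta-arrestin recruitment to receptor; plate controls were CXCL16 plus DMSO for no effect and DMSO without CXCL16 for full effect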
# EBI2 conf – confirmation of human EBI2 receptor antagonists | shares compounds with EBI2 antag | EBI2 beta-arrestin luminescence, 7a,25-OHC antagonism | inhibition, % at 5 µM | 29% of 2,400 active;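 active = inhibition of at least 50%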
# EBI2 agonist – EBI2 agonism counter-screen; 2,400 tested, under 10 active; AID 652000; EBI2-expressing cells, agonist mode, luminescence, 60 min; 0% vehicle, 100% 7α,25-dihydroxycholesterol control; shares compounds with EBI2 antag; activation, % at 5 µM;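 active = activation of at least 50%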
# bGal counter – inhibits E. coli beta-galactosidase, counter-screen for EBI2 antagonists; 1% of 2,400 active; purified beta-galactosidase, luminescent Galacton Star, 15 min; inhibition, % at 5 µM; shares compounds with EBI2 antag;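 active = replicate-average signal at least 3 plate SD below neutral wells, shown as high inhibition, flagging enzyme-inhibiting false positives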;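 also: 0% = DMSO wells with enzyme and 100% = wells lacking enzyme; higher means stronger loss of beta-gal luminescence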
# * = called active by the depositor; · = no result shown. This is a sample that favours compounds with a hit; in the whole collection about 1.5% have one here.
SMILES,APJ antagonist,APJ ag,EBI2 antag,CXCR6 block,CCR6 antagonist,EBI2 conf,EBI2 agonist,bGal counter,others
Cc1ccc(/C=C2\C(=O)NC(=S)N(c3ccccc3F)C2=O)s1,·,·,11,40*,96*,·,·,·,
CCCCn1c(N)c(C(=O)OCCOC)c2nc3ccccc3nc21,31,-9,8,7,19,·,·,·,
C[C@@H]1CCC2[C@@H](C)C(=O)O[C@@H]3OC4(C)CCC1[C@@]23OO4 (stereo partly specified),-38,8,·,·,-15,·,·,·,
N#CC1c2ccccc2-n2nncc2CN1S(=O)(=O)c1cc(Cl)cc(Cl)c1 (stereo unspecified),·,·,1,-3,-13,·,·,·,
Cc1ccccc1NC1(C#N)CCCCC1,9,-3,-5,-2,4,·,·,·,
C/C1=C\[C@@H](C)C/C=C/[C@H]2[C@@H]3O[C@]3(C)[C@@H](C)[C@H]3[C@H](Cc4c[nH]c5ccccc45)NC(=O)[C@]32C(=O)/C=C/C(=O)[C@@H]1O,9,-1,-44,-1,43,·,·,·,
CCSP1(=S)N=C(N2CCOCC2)C(C#N)=C2CCCN21 (stereo unspecified),16,0,-4,6,3,·,·,·,
CCCCn1nnnc1C(c1ccnc2ccccc12)N1CCC2(CC1)C(=O)NCN2c1ccccc1 (stereo unspecified),·,·,9,2,·,·,·,·,
O=C(COc1ccc(Cl)cc1)N1CCN(Cc2ccccc2)CC1,15,2,91*,-6,5,66*,-1,-5,
CCOC(=O)[C@]12Cc3ccccc3[C@H]1N(Cc1ccccc1)C(=O)c1cc(F)c(F)cc12,·,·,4,9,·,·,·,·,
COC(=O)C1=C(c2ccccc2OCc2ccccc2)C[C@@H]2CC[C@H]1N2C(=O)NCc1ccc(Cl)cc1,14,-1,44*,12,20,20,-1,-5,
O=C(c1cc2cc(Cl)ccc2[nH]1)N1CCC2(CC1)OCCO2,6,5,88*,-7,10,66*,2,-1,
CCOC(=O)[C@]12Cc3ccc(C)cc3[C@H]1N(C1CCCCC1)C(=O)c1cc(OC)ccc12,·,·,52*,28,·,10,3,-11,
CC[n+]1c(/C=C/C=C/c2ccc(N(C)C)cc2)sc2ccccc21,35,-4,13,53*,70*,·,·,·,
CCOC(=O)C1(c2ccccc2)CCN(CCC(=O)Nc2ccc(OC)cc2)CC1,·,·,52*,-1,·,41,4,4,
O=C(COc1ccc(Br)cc1)N1CCN(C2CCCC2)CC1,11,1,85*,4,1,82*,-1,-7,
CCC(=O)OC1(c2ccccc2)C(C)CN(C)CC1C (stereo unspecified),9,0,4,-1,3,·,·,·,
COc1cc(/C=C/[N+](=O)[O-])ccc1O,-15,1,-26,28,56*,·,·,·,
CC1CCCN(CC(=O)c2ccc(Cl)c(Cl)c2)C1 (stereo unspecified),122*,-15,16,66*,101*,·,·,·,APJ antag confirm=158*
COC(=O)C1=C(c2ccc(F)cc2OCc2ccccc2)C[C@@H]2CC[C@H]1N2C(=O)NCCOc1ccc(OC)cc1,5,-4,48*,14,20,40,0,0,
O=C(C1CCN(c2nc3ccc(Br)cc3s2)CC1)N1CCC2(CC1)OCCO2,-3,-1,56*,5,12,12,0,0,
CCOC(=O)[C@]12Cc3ccc(C)cc3[C@H]1N(C1CCCCC1)C(=O)c1ccccc12,·,·,64*,19,·,11,1,-8,
N#Cc1ccc(OCC(=O)N2CCN(Cc3ccc4c(c3)OCO4)CC2)cc1,-3,-2,35,-2,20,·,·,·,
c1cc(CCN2CCCC2)ccn1,-2,-2,-1,-2,1,·,·,·,
Nc1cc(Cl)c2nonc2c1[N+](=O)[O-],·,·,39,46*,46,·,·,·,CXCR6 confirm=58*
SMILES,APJ antagonist,APJ ag,EBI2 antag,CXCR6 block,CCR6 antagonist,EBI2 conf,EBI2 agonist,bGal counter,others
COc1cc(OC)c(OC)cc1CN1CCN(C(=O)COc2ccc3ccccc3c2)CC1,-22,-3,71*,0,-13,41,-1,-11,
COc1cccc(CN2CCN(C(=O)COc3ccc4ccccc4c3)CC2)c1,-25,2,95*,-7,21,74*,-1,-9,
Cc1ccsc1C(=O)C1CCCN(Cc2ccc(-n3cccn3)cc2)C1 (stereo unspecified),10,-2,-18,-6,13,·,·,·,
Brc1ccc(C2N3CCCN23)cc1 (stereo unspecified),11,1,-11,2,1,·,·,·,
N#CC1=C(N)Oc2c(c(=O)sc3ccccc23)C1c1cccnc1 (stereo unspecified),13,-1,0,-6,0,·,·,·,
Cc1ccc2c(c1)N(N=O)CCC2,12,-2,-6,-6,-2,·,·,·,
CN(C)C(=O)Oc1ccc(OC(=O)c2ccccc2)cc1,8,0,-8,-5,3,·,·,·,
CCc1ccc(OCC(=O)N2CCN(Cc3ccc4c(c3)OCO4)CC2)cc1,4,-5,82*,-9,-5,53*,0,6,
COC(=O)[C@@H]1N=C(c2ccc(OC)cc2)O[C@]12C(=O)N(Cc1ccc(OC)cc1)c1ccccc12,·,·,-1,-4,·,·,·,·,
Cc1ccc(N(C)C(=O)Oc2ccc(C(=O)c3ccc(Cl)cc3)cc2)cc1,11,-2,78*,12,-2,44,-1,-17,
Cc1c(N=Nc2c(O)[nH]c(=S)[nH]c2=O)c(=O)n(-c2ccccc2)n1C,14,1,13,52*,44,·,·,·,CXCR6 confirm=52*
O=[N+]([O-])c1c(Cl)c(Cl)c(Cl)c(Cl)c1Cl,·,·,-19,-17,-11,·,·,·,
O=C(COc1ccccc1)N1CCN(CC2CC=CCC2)CC1 (stereo unspecified),1,2,68*,1,8,34,0,8,
CCCCOCCCn1c(N)c(C(=O)OCCOC)c2nc3ccccc3nc21,59*,-20,5,14,1,·,·,·,APJ antag confirm=-13
Oc1c(Cl)c(Cl)c(Cl)c(Cl)c1Cl,11,-2,8,-2,-6,·,·,·,
